LEDGF integ inh: blocks HIV-1 LEDGF/p75-dependent DNA integration | 0.64% of 370,000 active | TR-FRET IN-LEDGF/p75 DNA integration, Eu/Cy5 | AID 743269 | inhibition, % at 3.7 µM;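 active = inhibition above the screen-wide mean plus 3 SD, cut at about 13% in these data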;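 note: signal is the Cy5 over europium emission ratio at 671 and 618 nm; 0% = plate median of compound wells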
UHRF1 binding: blocks human UHRF1 binding to methylated DNA; 0.75% of 370,000 active; Q96T88; UHRF1 binding to methylated oligo, TR-FRET; inhibition, % at 4.4 µM;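 note: UHRF1 SRA domain binding a hemimethylated CpG hairpin DNA probe; 0% = median of test compound wells and 100% = reference inhibitor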
TDP2 absorb: TDP2 (human) inhibition, absorbance primary screen; AID 720702; inhibition, % at 12.8 µM; recombinant TDP2, T5PNP hydrolysis, p-nitrophenol absorbance 415 nm; 0.34% of 370,000 active; O95551;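 active = inhibition above the mean of all tested compounds plus 3 SD, set per campaign, cut at about 25% in these data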;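 note: 0% = DMSO with enzyme and 100% = buffer with substrate but no TDP2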
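Material: recombinant human TDP2; quantity: TDP2 enzyme at 120 nM final; medium: Tris-HCl pH 7.5 with MgCl2; compound: single concentration, 12.8 µM nominal, with 1% DMSO; incubation: 2 h enzyme incubation at 37 °C; signal: epi absorbance; measure: percent inhibition; benchmarks: high control without enzyme, low control DMSO plus TDP2; repeats: singlicate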
MBD2 inh: inhibitors of human MBD2 binding to methylated oligonucleotide; AID 686964; inhibition, % at 4.4 µM; 0.31% of 370,000 active; TR-FRET; in the data active = inhibition above about 13%
Target sequence (Q9UBB5 whole entry, looked up): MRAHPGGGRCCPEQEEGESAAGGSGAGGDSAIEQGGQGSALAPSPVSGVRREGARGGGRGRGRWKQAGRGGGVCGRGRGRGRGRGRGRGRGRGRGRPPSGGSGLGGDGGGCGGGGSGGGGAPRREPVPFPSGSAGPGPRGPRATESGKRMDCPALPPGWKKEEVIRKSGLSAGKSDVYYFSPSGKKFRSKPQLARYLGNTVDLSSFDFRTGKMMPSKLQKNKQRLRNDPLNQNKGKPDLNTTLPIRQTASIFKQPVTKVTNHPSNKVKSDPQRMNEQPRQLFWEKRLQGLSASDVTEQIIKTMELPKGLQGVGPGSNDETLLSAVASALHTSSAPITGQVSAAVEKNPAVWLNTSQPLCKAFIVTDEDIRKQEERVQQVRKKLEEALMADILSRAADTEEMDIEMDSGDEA
UHRF1 DNA bind: inhibits human UHRF1 binding to methylated oligonucleotide, MBD2 counter-screen; TR-FRET; shares compounds with MBD2 inh; 25% of 1,000 active; AID 720530; inhibition, % at 4.4 µM;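 note: UHRF1 SRA domain binding a labeled hemimethylated CpG hairpin DNA; 0% = vehicle only and 100% = reference inhibitor with vehicle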
MBD2 DBD conf: MBD2-DBD methyl-DNA binding inhibition, TR-FRET confirmation | inhibition, % at 4.4 µM | AID 720531 | shares compounds with MBD2 inh | 26% of 1,000 active | TR-FRET MBD2-DBD binding to methylated oligonucleotide; in the data active = inhibition above about 14%
* marks the source's active call; other numbers are inactive results; . = no result given. Sampled rows, rich in hits. Any-hit rate of the full collection: about 1.6%. Cut-off read from the data, not from the text of the source, unless noted: active = inhibition above about 21%; inactive = the rest.

SMILES | LEDGF integ inh | UHRF1 binding | TDP2 absorb | MBD2 inh | UHRF1 DNA bind | MBD2 DBD conf
CC(=O)c1cc(-c2cnn(Cc3ccccc3)c2)c(=O)n2c1CCC2 | 5 | 1 | -3 | 2 | . | .
CC(=O)Nc1sc2c(c1-c1nc3ccccc3s1)CN(C(C)C)C2 | 0 | -5 | 0 | 14* | 11 | 29*
CS(=O)(=O)N1C[C@]2(c3ccccc3)CC1Cc1ccccc12 | 0 | 0 | 0 | 6 | . | .
CNc1ccc(Br)cc(C(=O)/C=C/c2cc(OC)ccc2OC)c1=O | 10 | -1 | -2 | 1 | . | .
CN1CC(COCc2ccccc2)Oc2ccccc2S1(=O)=O (configuration not stated) | -1 | -2 | 4 | 0 | . | .
O=C(COC(=O)Cc1cccc(C(F)(F)F)c1)NCc1ccco1 | 11 | 35* | -4 | 17* | 21* | 6
Cc1ccccc1N(CC(=O)Nc1ccc(F)cc1)S(C)(=O)=O | 0 | 2 | 3 | 0 | . | .
CC(C)[C@H](NC(=O)c1cccs1)C(=O)N1CCC[C@H]1C(=O)NCc1ccccc1 | 6 | -1 | -11 | -7 | . | .
Cc1ccc(NC(=O)CN(C)C(=O)CNC(=O)c2sc3ccccc3c2Cl)cc1 | 6 | -3 | -5 | 50* | 4 | 2
CC(C)(C)n1nc(C2CC2)c(Br)c1NC(=O)c1ccc(Cl)cc1 | -2 | 3 | 5 | -1 | . | .
OCCCNCc1cccc2ccccc12 | 3 | 18 | -1 | 15* | 5 | 19*
CCn1cc(/C=C(\NC(=O)c2ccccc2OC)C(=O)NCCN2CCOCC2)c2ccccc21 | -4 | -1 | 2 | 16* | 4 | 1
O=C(Nc1ccc(Cl)cc1)O[C@@H]1CC[C@@]23CCCN2C(=O)CCC[C@H]3C1 | -1 | -3 | 1 | 3 | . | .
O=C(OCc1cc(=O)n2c(n1)sc1ccccc12)c1cccc(O)c1 | 3 | 16 | 10 | 13* | 21* | 18*
CCNC(=O)C1(C)CCN(Cc2ccc(OC(F)(F)F)cc2)C1 (configuration not stated) | 0 | 1 | -5 | 29* | 11 | 6
CCN(C(=O)COC(=O)/C=C/c1cccc(Br)c1)C1CCS(=O)(=O)C1 (configuration not stated) | 0 | 28* | -9 | 16* | 7 | 0
COc1cc2c(cc1OC)CN(C(=O)CCOc1ccccc1C)CC2 | -4 | 1 | 4 | 14* | 3 | 1
CCc1ccccc1Nc1nc(N)nc(COC(=O)c2c(C)noc2C)n1 | 12 | 23* | 11 | 14* | 4 | 5
CN(C)C1=NC[C@H](Cc2ccccc2)N1CCCC1CCCCC1 | -3 | -1 | 0 | 6 | . | .
CCC(=O)N1Cc2cc(C(=O)NCC(F)(F)F)nc(-c3cccc(-c4cncnc4)c3)c2[C@H]1CCO | 8 | 26* | -2 | 14* | 2 | 3
O=C(Cn1cc(COC(=O)c2c3ccccc3cc3ccccc23)nn1)c1ccc(O)cc1 | -6 | 20 | -11 | 10 | . | .
CC1(C(=O)NS(=O)(=O)c2ccc(F)cc2F)CCN1C(=O)CCc1ccc(Cl)cc1Cl (configuration not stated) | 1 | 17 | 8 | 26* | 8 | 1
O=C(NCCc1ccccc1Cl)C1CCC(=O)N(Cc2ccc(Cl)cc2)C1 (configuration not stated) | 1 | 1 | -3 | -3 | . | .
Cc1ccc2c(c1)-c1c(cnn1CC(=O)NCCc1ccc(Cl)cc1)CO2 | -3 | 1 | -1 | 2 | . | .
O=C(COc1ccc2ccccc2c1Br)Nn1cnnc1 | 5 | 17 | 24 | 19* | 4 | 2
SMILES | LEDGF integ inh | UHRF1 binding | TDP2 absorb | MBD2 inh | UHRF1 DNA bind | MBD2 DBD conf
O=C(N=Nc1c(O)[nH]c2c(Cl)cc(Cl)cc12)c1ccccc1O | -2 | -3 | 4 | 1 | . | .
Clc1ccc(/C=N/NC2=Nc3cccc4cccc2c34)cc1 | 2 | -1 | 7 | 1 | . | .
CCCCCCOC(=O)Cc1c(C)nc(-c2ccccc2)[nH]c1=O | -4 | 15 | 5 | 13* | 3 | 2
COc1cc(-c2ccc(NC(C)=O)c(OC)c2)ccc1NC(C)=O | -4 | -3 | 4 | 1 | . | .
CCOC(=O)C1=C(COC(=O)c2cccc(NC(C)=O)c2)NC(=O)NC1C (configuration not stated) | 0 | 0 | 7 | -2 | . | .
COc1ccc(N2CCCN(CC(=O)Nc3ccc(Cl)c(Cl)c3)CC2)cc1 | 1 | -2 | 1 | -7 | . | .
Cc1ccc(S(=O)(=O)N2CCOCC2)cc1C(=O)OCC(=O)NCc1ccc2c(c1)OCO2 | -3 | 33* | 5 | 16* | 6 | 2
Cn1c(=O)c2c(ncn2CC2OCCO2)n(C)c1=O | -4 | 1 | 3 | 35* | 8 | 2
O=C(O)CC1CC(O)CCC1=O (configuration not stated) | -1 | 4 | -4 | 28* | 8 | 1
COc1ccc(OC)c(NC(=O)COC(=O)c2cc3c(s2)CCC3)c1 | 7 | 47* | -1 | 19* | 40* | 35*
CCOC(=O)C(Cc1ccc(NC(C)=O)cc1)N1C(=O)c2ccccc2C1=O (configuration not stated) | 2 | 20 | 0 | 17* | 2 | -1
Oc1ccc2[nH]cc(CCc3ccccc3)c2c1-c1ccccc1 | -3 | 2 | -3 | 0 | . | .
COC(=O)[C@]12C[C@H](CC(=O)N3CCCCC3)C(=O)N(Cc3cccc4ccccc34)C1=C[C@H](C(C)(C)C)O[C@@H]2C | -1 | -1 | -11 | 0 | . | .
Cc1cc(Cl)ccc1OCC(=O)NCCC(=O)O | 1 | 3 | 4 | 6 | . | .
Cc1cc(NC(=O)C2CCN(S(=O)(=O)c3cnc[nH]3)CC2)ccc1Br | 1 | 21 | 0 | 14* | 4 | 2
O=C(N[C@@H](Cc1cccnc1)C(=O)N1CCC[C@H]1C(=O)NC1CCCC1)C1CCCC1 | 1 | 1 | 8 | -1 | . | .
CCN(c1ccccc1)S(=O)(=O)c1cccc(C(=O)NCC2(N(C)C)CCCCC2)c1 | -1 | 11 | -4 | 23* | 3 | 9
CC(=O)c1ccccc1NC(=O)COC(=O)C1CCCN1S(=O)(=O)c1ccccc1F (configuration not stated) | 5 | 1 | 13 | 15* | 8 | 3
CCCCNC(=O)C[C@H]1C[C@@]2(C(=O)OC)C(=C[C@H](C(C)(C)C)O[C@@H]2C)N(Cc2cccc3ccccc23)C1=O | -2 | -3 | 4 | 3 | . | .
c1ccc(-n2c(SCc3cccc4ccccc34)nnc2-c2ccccn2)cc1 | -1 | -1 | -5 | 1 | . | .
COc1ccc(OC)c(/C(O)=C/C(=O)C(=O)Nc2ccccc2OC)c1 | -1 | 19 | 15 | 15* | 6 | 0
